Data reported in ChEMBL document CHEMBL1687936, “Radiosynthesis and biological evaluation of L- and D-S-(3-[18F]fluoropropyl)homocysteine for tumor imaging using positron emission tomography” (J Med Chem, 2011).

Legend:
Brain [1] = assay: Biodistribution in brain of BALB/c nude mouse xenografted with human A375 cells at 0.8 to 1 MBq, iv after 120 mins by gamma-counter; assay type: ADME, organism-based, A-375; conditions: in vivo, 2 h
Summary of the method: (§1)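 Female Balb/c nude mice with s.c. A375 flank tumors, studied 26 days after tumor induction. Tracer 0.8-1 MBq in 100 μL saline given i.v. Groups of n = 5 killed at 15, 30, 60 and 120 min. Organs weighed and counted in a γ-counter against dilutions of the injected dose. Values are % ID/g wet tissue, mean ± SD.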

Bone [2] = assay: Biodistribution in bone of BALB/c nude mouse xenografted with human A375 cells at 0.8 to 1 MBq, iv after 60 mins by gamma-counter; assay type: ADME, organism-based, Bone element, A-375; conditions: in vivo, 1 h; summary of the method: as §1
Kidney [3] = assay: Biodistribution in kidney of BALB/c nude mouse xenografted with human A375 cells at 0.8 to 1 MBq, iv after 15 mins by gamma-counter; assay type: ADME, organism-based, A-375; conditions: in vivo, 0.25 h; summary of the method: as §1
Pancreas [4] = assay: Biodistribution in pancreas of BALB/c nude mouse xenografted with human A375 cells at 0.8 to 1 MBq, iv after 60 mins by gamma-counter; assay type: ADME, organism-based, A-375; conditions: in vivo, 1 h; summary of the method: as §1
Brain [5] = assay: Biodistribution in brain of BALB/c nude mouse xenografted with human A375 cells at 0.8 to 1 MBq, iv after 30 mins by gamma-counter; assay type: ADME, organism-based, A-375; conditions: in vivo, 0.5 h; summary of the method: as §1
Lung [6] = assay: Biodistribution in lungs of BALB/c nude mouse xenografted with human A375 cells at 0.8 to 1 MBq, iv after 15 mins by gamma-counter; assay type: ADME, organism-based, A-375; conditions: in vivo, 0.25 h; summary of the method: as §1
[7] = Metabolic stability in human A375 cells xenografted in BALB/c nude mouse assessed as radioactivity after 0.25 to 2 hrs by HPLC analysis; assay type: ADME, cell-based, A-375; conditions: in vivo
Summary of the method: (§2)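 A375-tumored Balb/c nude mice received 18-20 MBq tracer iv. Plasma and urine were spiked with unlabeled FPHCys and KF and injected directly; tissues were sonicated in saline with carrier and centrifuged at 6000g. Radio-HPLC on C18 with methanol/phosphate buffer pH 6 gave intact fraction as authentic peak over total activity, at 0.25, 1 and 2 h.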

Blood [8] = assay: Biodistribution in blood of BALB/c nude mouse xenografted with human A375 cells at 0.8 to 1 MBq, iv after 120 mins by gamma-counter; assay type: ADME, organism-based, A-375; conditions: in vivo, 2 h; summary of the method: as §1
Kidney [9] = assay: Biodistribution in kidney of BALB/c nude mouse xenografted with human A375 cells at 0.8 to 1 MBq, iv after 30 mins by gamma-counter; assay type: ADME, organism-based, A-375; conditions: in vivo, 0.5 h; summary of the method: as §1
Pancreas [10] = assay: Biodistribution in pancreas of BALB/c nude mouse xenografted with human A375 cells at 0.8 to 1 MBq, iv after 120 mins by gamma-counter; assay type: ADME, organism-based, A-375; conditions: in vivo, 2 h; summary of the method: as §1
Muscle tissue [11] = assay: Biodistribution in muscle of BALB/c nude mouse xenografted with human A375 cells at 0.8 to 1 MBq, iv after 30 mins by gamma-counter; assay type: ADME, organism-based, A-375; conditions: in vivo, 0.5 h; summary of the method: as §1
Plasma = assay: Drug level in plasma of BALB/c nude mouse xenografted with human A375 cells assessed as radioactivity in protein fractions after 0.25 to 2 hrs; assay type: ADME, cell-free, A-375; conditions: in vivo
Summary of the method: (§3)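 Female Balb/c nude mice bore subcutaneous A375 flank tumors and received 18-20 MBq tracer iv. Plasma or tissue was sonicated in 10% TCA with unlabeled FPHCys and KF, then centrifuged at 6000g; the pellet was re-extracted twice. Protein-bound fraction is pellet versus supernatant radioactivity, sampled at 0.25, 1 and 2 h.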

Muscle tissue [12] = assay: Biodistribution in muscle of BALB/c nude mouse xenografted with human A375 cells at 0.8 to 1 MBq, iv after 15 mins by gamma-counter; assay type: ADME, organism-based, A-375; conditions: in vivo, 0.25 h; summary of the method: as §1
Muscle tissue [13] = assay: Biodistribution in muscle of BALB/c nude mouse xenografted with human A375 cells at 0.8 to 1 MBq, iv after 120 mins by gamma-counter; assay type: ADME, organism-based, A-375; conditions: in vivo, 2 h; summary of the method: as §1
Lung [14] = assay: Biodistribution in lungs of BALB/c nude mouse xenografted with human A375 cells at 0.8 to 1 MBq, iv after 30 mins by gamma-counter; assay type: ADME, organism-based, A-375; conditions: in vivo, 0.5 h; summary of the method: as §1
Pancreas [15] = assay: Biodistribution in pancreas of BALB/c nude mouse xenografted with human A375 cells at 0.8 to 1 MBq, iv after 30 mins by gamma-counter; assay type: ADME, organism-based, A-375; conditions: in vivo, 0.5 h; summary of the method: as §1
Kidney [16] = assay: Biodistribution in kidney of BALB/c nude mouse xenografted with human A375 cells at 0.8 to 1 MBq, iv after 60 mins by gamma-counter; assay type: ADME, organism-based, A-375; conditions: in vivo, 1 h; summary of the method: as §1
HT-29 = assay: Cellular uptake in human HT-29 cells assessed as accumulation per 10^5 cells after 4 hours by gamma-counter; assay type: ADME, cell-based; conditions: ht-29, 4 h
Summary of the method: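 Cells seeded at 2.5 × 10^5 per well in RPMI-1640 with 10% FBS and 2 mM L-glutamine, attached overnight, then washed with warm PBS. Incubated at 37 °C with 0.37 MBq [18F]tracer in PBS for 2–240 min. Cells washed with ice-cold PBS, lysed in 0.2 N NaOH and counted by γ-counter. Read as % applied dose per 10^5 cells, decay-corrected, n = 3.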

Kidney [17] = assay: Biodistribution in kidney of BALB/c nude mouse xenografted with human A375 cells at 0.8 to 1 MBq, iv after 120 mins by gamma-counter; assay type: ADME, organism-based, A-375; conditions: in vivo, 2 h; summary of the method: as §1
Blood [18] = assay: Biodistribution in blood of BALB/c nude mouse xenografted with human A375 cells at 0.8 to 1 MBq, iv after 60 mins by gamma-counter; assay type: ADME, organism-based, A-375; conditions: in vivo, 1 h; summary of the method: as §1
Heart [19] = assay: Biodistribution in heart of BALB/c nude mouse xenografted with human A375 cells at 0.8 to 1 MBq, iv after 15 mins by gamma-counter; assay type: ADME, organism-based, A-375; conditions: in vivo, 0.25 h; summary of the method: as §1
Pancreas [20] = assay: Drug level in pancreas extract of BALB/c nude mouse xenografted with human A375 cells assessed as radioactivity in protein fraction after 0.25 to 2 hrs; assay type: ADME, tissue-based, A-375; conditions: in vivo; summary of the method: as §3
Spleen = assay: Biodistribution in spleen of BALB/c nude mouse xenografted with human A375 cells at 0.8 to 1 MBq, iv after 60 mins by gamma-counter; assay type: ADME, organism-based, A-375; conditions: in vivo, 1 h; summary of the method: as §1
Brain [21] = assay: Metabolic stability in brain of BALB/c nude mouse xenografted with human A375 cells assessed as radioactivity after 1 hrs by HPLC analysis; assay type: ADME, tissue-based, A-375; conditions: in vivo; summary of the method: as §2
Bone [22] = assay: Biodistribution in bone of BALB/c nude mouse xenografted with human A375 cells at 0.8 to 1 MBq, iv after 15 mins by gamma-counter; assay type: ADME, organism-based, Bone element, A-375; conditions: in vivo, 0.25 h; summary of the method: as §1
Kidney [23] = assay: Biodistribution in kidney of BALB/c nude mouse xenografted with human A375 cells after 60 mins by PET/CT imaging; assay type: ADME, organism-based, A-375; conditions: in vivo, 1 h
Summary of the method: (§4)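 Female Balb/c nude mice with A375 tumors (1×10^6 cells in Ca/Mg-free PBS injected s.c. in left flank at 6 weeks old). Mice under isoflurane in oxygen. 10 min CT scan, then 18-20 MBq tracer in 100 μL saline given i.v. with a 2 h PET acquisition. Coronal images at 60 min postinjection; n = 3.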

Urinary bladder = assay: Biodistribution in bladder of BALB/c nude mouse xenografted with human A375 cells after 60 mins by PET/CT imaging; assay type: ADME, organism-based, A-375; conditions: in vivo, 1 h; summary of the method: as §4
Heart [24] = assay: Biodistribution in heart of BALB/c nude mouse xenografted with human A375 cells at 0.8 to 1 MBq, iv after 30 mins by gamma-counter; assay type: ADME, organism-based, A-375; conditions: in vivo, 0.5 h; summary of the method: as §1
Blood [25] = assay: Biodistribution in blood of BALB/c nude mouse xenografted with human A375 cells at 0.8 to 1 MBq, iv after 30 mins by gamma-counter; assay type: ADME, organism-based, A-375; conditions: in vivo, 0.5 h; summary of the method: as §1
Heart [26] = assay: Biodistribution in heart of BALB/c nude mouse xenografted with human A375 cells at 0.8 to 1 MBq, iv after 60 mins by gamma-counter; assay type: ADME, organism-based, A-375; conditions: in vivo, 1 h; summary of the method: as §1

SMILES | Drug uptake (Brain [1]) | Drug uptake (Bone [2]) | Drug uptake (Kidney [3]) | Drug uptake (Pancreas [4]) | Drug uptake (Brain [5]) | Drug uptake (Lung [6]) | Stability [7] | Drug uptake (Blood [8]) | Drug uptake (Kidney [9]) | Drug uptake (Pancreas [10]) | Drug uptake (Muscle tissue [11]) | Drug uptake (Plasma) | Drug uptake (Muscle tissue [12]) | Drug uptake (Muscle tissue [13]) | Drug uptake (Lung [14]) | Drug uptake (Pancreas [15]) | Drug uptake (Kidney [16]) | Drug uptake (HT-29) | Drug uptake (Kidney [17]) | Drug uptake (Blood [18]) | also measured
Cl.N[C@@H](CCSCCC[18F])C(=O)O | 2.57 % ID/g | 2.31 % ID/g | 15.4 % ID/g | 6.97 % ID/g | 2.57 % ID/g | 5.21 % ID/g | 82% | 1.38 % ID/g | 12.6 % ID/g | 3.77 % ID/g | 4.2 % ID/g | 1% | 4.12 % ID/g | 1.52 % ID/g | 5.07 % ID/g | 12.3 % ID/g | 5.96 % ID/g | 2% | 3.92 % ID/g | 2.32 % ID/g | Drug uptake (Heart [19]): 5.08 % ID/g; Drug uptake (Pancreas [20]): 1%; Drug uptake (Spleen): 2.11 % ID/g; Stability (Brain [21]): 90%; Drug uptake (Bone [22]): 3.33 % ID/g; Drug uptake (Kidney [23]): Active; Drug uptake (Urinary bladder): Active; Drug uptake (Heart [24]): 4.2 % ID/g; Drug uptake (Blood [25]): 4.44 % ID/g; Drug uptake (Heart [26]): 2.32 % ID/g
Cl.N[C@H](CCSCCC[18F])C(=O)O | 0.25 % ID/g | 1.63 % ID/g | 12.2 % ID/g | 4.79 % ID/g | 1.56 % ID/g | 4.11 % ID/g | 82% | 0.89 % ID/g | 6.49 % ID/g | 1.43 % ID/g | 1.97 % ID/g | 1% | 2.12 % ID/g | 0.63 % ID/g | 2.84 % ID/g | 19.6 % ID/g | 2.75 % ID/g | 1.6% | 1.04 % ID/g | 0.89 % ID/g | Drug uptake (Heart [19]): 3.92 % ID/g; Drug uptake (Pancreas [20]): 1%; Drug uptake (Spleen): 0.95 % ID/g; Stability (Brain [21]): 90%; Drug uptake (Bone [22]): 2.55 % ID/g; Drug uptake (Kidney [23]): Active; Drug uptake (Urinary bladder): Active; Drug uptake (Heart [24]): 3.05 % ID/g; Drug uptake (Blood [25]): 2.51 % ID/g; Drug uptake (Heart [26]): 1.16 % ID/g
